Each structure is given as a SMILES string.

Usually IC50 stands for the point on the concentration scale where inhibition reaches its midpoint.

T1 sequence (P37288 whole entry): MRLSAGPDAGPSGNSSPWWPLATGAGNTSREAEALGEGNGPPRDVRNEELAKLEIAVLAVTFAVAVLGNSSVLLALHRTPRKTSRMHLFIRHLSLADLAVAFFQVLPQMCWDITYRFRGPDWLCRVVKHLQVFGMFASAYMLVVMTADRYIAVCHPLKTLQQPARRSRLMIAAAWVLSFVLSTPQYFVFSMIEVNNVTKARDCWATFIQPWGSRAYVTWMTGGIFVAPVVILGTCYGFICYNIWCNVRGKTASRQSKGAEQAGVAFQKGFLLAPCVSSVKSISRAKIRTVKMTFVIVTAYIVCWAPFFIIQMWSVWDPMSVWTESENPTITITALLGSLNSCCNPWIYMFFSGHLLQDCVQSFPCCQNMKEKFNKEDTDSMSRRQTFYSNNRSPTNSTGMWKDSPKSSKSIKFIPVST

The test system of the first assay is Rattus norvegicus. Put plainly: Effect on urine osmolality at a dose of 10 mg/kg in hydrated 10 male rats was determined. Type of assay: functional. A digest of the protocol:
(§1)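 Conscious, hydrated male Sprague–Dawley rats dosed orally with test compound in 0.5% hydroxypropyl-methylcellulose vehicle, or with vehicle alone (3–100 mg/kg). Urine collected over 4 h. Urine volume (mL) and osmolality (mOsmol/Kg) reported as mean with error, about 10 animals per group. Significance judged at p<0.05 versus vehicle.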
Take `O=C(O)C[C@@H]1CCN(C(=O)c2ccc(NC(=O)c3ccccc3-c3ccccc3)cc2)c2ccccc2S1`: the Urine osmolality is 299 mOsmol kg-1.

Another assay deals with Rattus norvegicus. As to the kind of experiment: Effect on urine volume at a dose of 10 mg/kg in hydrated 10 male rats was determined. The assay is classed as functional. A digest of the protocol: as §1
The compound `O=C(O)C[C@@H]1CCN(C(=O)c2ccc(NC(=O)c3ccccc3-c3ccccc3)cc2)c2ccccc2S1` yielded a Urine volume of 7.3 mL.

The next assay deals with T1, Vasopressin V1a receptor (Homo sapiens, UniProt P37288). Put plainly: Inhibition of vasopressin induced calcium […] in human V1a receptor expressing cells. The assay is classed as functional. A digest of the protocol:
(§2)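 Functional antagonism in cells expressing the human receptor. For V2, inhibition of vasopressin-induced cAMP accumulation. For V1a, inhibition of vasopressin-induced calcium mobilization.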
As for `O=C(O)CC[C@H]1CCN(C(=O)c2ccc(NC(=O)c3ccccc3-c3ccccc3)cc2)c2ccccc2S1`, the concentration for half-maximal inhibition (IC50) worked out at 2010 nM.

On to `O=C(O)CC[C@@H]1CCN(C(=O)c2ccc(NC(=O)c3ccccc3-c3ccccc3)cc2)c2ccccc2S1`, for which the half-inhibitory concentration (IC50) was 4630 nM.

Turning to `O=C(O)C[C@@H]1CCN(C(=O)c2ccc(NC(=O)c3ccccc3-c3ccccc3)cc2)c2ccccc2S1`, the concentration for half-maximal inhibition (IC50) stood at 1760 nM.

For `O=C(Nc1ccc(C(=O)N2CCC(CCO)Sc3ccccc32)cc1)c1ccccc1-c1ccccc1` (centres undefined), the IC50 came to 150 nM.

Regarding `O=C(O)CC1CCN(C(=O)c2ccc(NC(=O)c3ccccc3-c3ccccc3)cc2)c2ccccc2S1` (centres undefined), the IC50 turned out to be 740 nM.

`O=C(O)C[C@H]1CCN(C(=O)c2ccc(NC(=O)c3ccccc3-c3ccccc3)cc2)c2ccccc2S1`: the half-maximal inhibitory concentration (IC50) was 2130 nM.

In another assay the test system is Rattus norvegicus. As to the kind of experiment: Effect on urine volume at a dose of 100 mg/kg in hydrated 10 male rats was determined.
For the compound `O=C(O)C[C@@H]1CCN(C(=O)c2ccc(NC(=O)c3ccccc3-c3ccccc3)cc2)c2ccccc2S1`, the Urine volume amounted to 13.8 mL.

In the next assay the target is T2, Vasopressin V2 receptor (Homo sapiens, UniProt P30518). Put plainly: Ability to displace [3H]arginine vasopressin in cloned human V2 receptor. A digest of the protocol: (§3)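 Radioligand displacement of 3H-arginine vasopressin from cloned human V1a or V2 receptors. Single-concentration lines are read as percent inhibition at […].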
T2 sequence (P30518 whole entry): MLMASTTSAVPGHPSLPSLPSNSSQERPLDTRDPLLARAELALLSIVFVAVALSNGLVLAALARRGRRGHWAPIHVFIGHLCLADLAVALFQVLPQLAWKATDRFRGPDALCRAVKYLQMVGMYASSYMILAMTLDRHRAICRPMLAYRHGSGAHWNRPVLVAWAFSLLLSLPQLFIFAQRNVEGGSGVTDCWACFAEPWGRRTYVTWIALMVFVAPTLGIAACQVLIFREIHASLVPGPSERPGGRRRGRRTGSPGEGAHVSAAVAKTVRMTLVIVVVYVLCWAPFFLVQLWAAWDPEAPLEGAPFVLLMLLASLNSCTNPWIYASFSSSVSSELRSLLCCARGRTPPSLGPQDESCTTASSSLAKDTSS
`CN(C)CC1CCN(C(=O)c2ccc(NC(=O)c3ccccc3-c3ccccc3)cc2)c2ccccc2S1` (centres undefined) returned an IC50 of 430 nM.

Turning to `O=C(O)CC[C@H]1CCN(C(=O)c2ccc(NC(=O)c3ccccc3-c3ccccc3)cc2)c2ccccc2S1`, the IC50 turned out to be 15 nM.

The compound `O=C(Nc1ccc(C(=O)N2CCC(CCF)Sc3ccccc32)cc1)c1ccccc1-c1ccccc1` (centres undefined) displayed a 50% inhibitory concentration (IC50) of 85 nM.

With `O=C(Nc1ccc(C(=O)N2CCC(CC(F)F)Sc3ccccc32)cc1)c1ccccc1-c1ccccc1` (centres undefined), the IC50 was found to be 100 nM.

With `O=C(O)CC[C@@H]1CCN(C(=O)c2ccc(NC(=O)c3ccccc3-c3ccccc3)cc2)c2ccccc2S1`, the 50% inhibitory concentration (IC50) was determined as 16 nM.

With `O=C(O)C[C@@H]1CCN(C(=O)c2ccc(NC(=O)c3ccccc3-c3ccccc3)cc2)c2ccccc2S1`, the IC50 was determined as 8 nM.

`O=C(Nc1ccc(C(=O)N2CCC(CCO)Sc3ccccc32)cc1)c1ccccc1-c1ccccc1` (centres undefined) displayed an IC50 of 8 nM.

`O=C(O)CC1CCN(C(=O)c2ccc(NC(=O)c3ccccc3-c3ccccc3)cc2)c2ccccc2S1` (centres undefined) came in with a 50% inhibitory concentration (IC50) of 7 nM.

Compound `O=C(O)C[C@H]1CCN(C(=O)c2ccc(NC(=O)c3ccccc3-c3ccccc3)cc2)c2ccccc2S1` registered an IC50 of 7 nM.

The next assay deals with Rattus norvegicus. Put plainly: Effect on urine osmolality at a dose of 30 mg/kg in hydrated 10 male rats was determined. Type of assay: functional. A digest of the protocol:
as §1
As to `O=C(O)C[C@@H]1CCN(C(=O)c2ccc(NC(=O)c3ccccc3-c3ccccc3)cc2)c2ccccc2S1`, the Urine osmolality is 161 mOsmol kg-1.

In a further assay the target is T2, Vasopressin V2 receptor. As to the kind of experiment: Inhibition of vasopressin induced cAMP accumulation in human V2 receptor expressing cells. The assay is classed as functional. A digest of the protocol: as §2
Background: cAMP levels reflect the balance of adenylyl cyclase and phosphodiesterase activity.
In turn, `O=C(O)CC[C@H]1CCN(C(=O)c2ccc(NC(=O)c3ccccc3-c3ccccc3)cc2)c2ccccc2S1` returned an IC50 of 30 nM.

With `O=C(O)CC[C@@H]1CCN(C(=O)c2ccc(NC(=O)c3ccccc3-c3ccccc3)cc2)c2ccccc2S1`, half-maximal inhibition (IC50) required 40 nM.

As for `O=C(O)C[C@@H]1CCN(C(=O)c2ccc(NC(=O)c3ccccc3-c3ccccc3)cc2)c2ccccc2S1`, 30 nM corresponded to half-maximal inhibition (IC50).

`O=C(Nc1ccc(C(=O)N2CCC(CCO)Sc3ccccc32)cc1)c1ccccc1-c1ccccc1` (centres undefined) showed a concentration for half-maximal inhibition (IC50) of 100 nM.

Compound `O=C(O)CC1CCN(C(=O)c2ccc(NC(=O)c3ccccc3-c3ccccc3)cc2)c2ccccc2S1` (centres undefined) came in with an IC50 of 40 nM.

`O=C(O)C[C@H]1CCN(C(=O)c2ccc(NC(=O)c3ccccc3-c3ccccc3)cc2)c2ccccc2S1` displayed an IC50 of 36 nM.

The subject of a further assay is Rattus norvegicus. Put plainly: Effect on urine osmolality at a dose of 100 mg/kg in hydrated 10 male rats was determined. Type of assay: functional. A digest of the protocol: as §1
`O=C(O)C[C@@H]1CCN(C(=O)c2ccc(NC(=O)c3ccccc3-c3ccccc3)cc2)c2ccccc2S1` displayed a Urine osmolality of 177 mOsmol kg-1.

The subject of a further assay is Rattus norvegicus. As to the kind of experiment: Effect on urine volume at a dose of 3 mg/kg in hydrated 10 male rats was determined. Type of assay: functional. A digest of the protocol:
as §1
Regarding `O=C(O)C[C@@H]1CCN(C(=O)c2ccc(NC(=O)c3ccccc3-c3ccccc3)cc2)c2ccccc2S1`, the Urine volume amounted to 2.2 mL.

A further assay deals with T1, Vasopressin V1a receptor. As to the kind of experiment: Ability to displace [3H]arginine vasopressin in cloned human V1a receptor. A digest of the protocol:
as §3
The compound `CN(C)CC1CCN(C(=O)c2ccc(NC(=O)c3ccccc3-c3ccccc3)cc2)c2ccccc2S1` (centres undefined) had a half-maximal inhibitory concentration (IC50) of 1200 nM.

The compound `O=C(O)CC[C@H]1CCN(C(=O)c2ccc(NC(=O)c3ccccc3-c3ccccc3)cc2)c2ccccc2S1` gave a half-inhibitory concentration (IC50) of 140 nM.

`O=C(Nc1ccc(C(=O)N2CCC(CCS(=O)(=O)O)Sc3ccccc32)cc1)c1ccccc1-c1ccccc1` (centres undefined): the concentration for half-maximal inhibition (IC50) was determined as 1150 nM.

Take `O=C(Nc1ccc(C(=O)N2CCC(CCF)Sc3ccccc32)cc1)c1ccccc1-c1ccccc1` (centres undefined): the half-maximal inhibitory concentration (IC50) was determined as 180 nM.

For `O=C(Nc1ccc(C(=O)N2CCC(CC(F)F)Sc3ccccc32)cc1)c1ccccc1-c1ccccc1` (centres undefined), the half-maximal inhibitory concentration (IC50) was found to be 160 nM.

Regarding `O=C(O)CC[C@@H]1CCN(C(=O)c2ccc(NC(=O)c3ccccc3-c3ccccc3)cc2)c2ccccc2S1`, the IC50 came to 314 nM.

Turning to `O=C(O)C[C@@H]1CCN(C(=O)c2ccc(NC(=O)c3ccccc3-c3ccccc3)cc2)c2ccccc2S1`, the IC50 is 1140 nM.

In turn, `O=C(Nc1ccc(C(=O)N2CCC(CCO)Sc3ccccc32)cc1)c1ccccc1-c1ccccc1` (centres undefined) returned an IC50 of 97 nM.

In the case of `O=C(O)CC1CCN(C(=O)c2ccc(NC(=O)c3ccccc3-c3ccccc3)cc2)c2ccccc2S1` (centres undefined), the IC50 was 729 nM.

`O=C(O)C[C@H]1CCN(C(=O)c2ccc(NC(=O)c3ccccc3-c3ccccc3)cc2)c2ccccc2S1` showed a half-inhibitory concentration (IC50) of 440 nM.

Another assay concerns Rattus norvegicus. As to the kind of experiment: Effect on urine osmolality at a dose of 3 mg/kg in hydrated 10 male rats was determined. The assay is classed as functional. A digest of the protocol:
as §1
In turn, `O=C(O)C[C@@H]1CCN(C(=O)c2ccc(NC(=O)c3ccccc3-c3ccccc3)cc2)c2ccccc2S1` came in with a Urine osmolality of 529 mOsmol kg-1.

A further assay deals with Rattus norvegicus. Put plainly: Effect on urine volume at a dose of 30 mg/kg in hydrated 10 male rats was determined. The assay is classed as functional. A digest of the protocol:
as §1
As to `O=C(O)C[C@@H]1CCN(C(=O)c2ccc(NC(=O)c3ccccc3-c3ccccc3)cc2)c2ccccc2S1`, the Urine volume stood at 15.7 mL.

The values are drawn from ChEMBL document CHEMBL1136360, “2,5-disubstituted 3,4-dihydro-2H-benzo[b][1,4]thiazepines as potent and selective V2 arginine vasopressin receptor antagonists” (Bioorg Med Chem Lett, 2003).
